In one assay the test system is MCF7. The assay can be described thus: Antiproliferative activity against human MCF7 cells after 72 hrs by MTS assay. In kind it is functional, cell-based. As to conditions: MCF7, 72 h. The essentials: (§1)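 IC50 values for growth inhibition were derived from assays run in triplicate. Values are mean ± standard deviation of at least two separate experiments.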
Assay [1] is described as follows: Antiproliferative activity against human SKBR3 cells after 72 hrs by MTS assay. In kind it is functional, cell-based. As to conditions: SK-BR-3, 72 h. In outline: as §1
Background: Formazan colour is commonly taken as a measure of viable cells.

Assay [2] deals with Heat shock protein HSP 90-beta (Homo sapiens) (UniProt P08238). As to the kind of experiment: Inhibition of HSP90 in human MCF7 cells assessed as degradation of p-Akt after 24 hrs by Western blotting analysis. Format: cell-based. The essentials:
(§2)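 MCF-7 breast cancer cells were treated with compound at the concentrations shown, then lysed. Lysates were analysed by Western blot for the Hsp90-dependent clients Her2, Raf-1 and p-Akt, with actin as the Hsp90-independent control. Geldanamycin (0.5 μM) served as positive control and DMSO as negative control.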
(In general: Immunoblotting shows a protein as a band on a membrane.)

Assay [3] has the same target. The assay can be described thus: Inhibition of HSP90 in human MCF7 cells assessed as degradation of Raf-1 after 24 hrs by Western blotting analysis. In kind it is cell-based. The essentials:
as §2

Assay [4] has the same target. As to the kind of experiment: Inhibition of HSP90 in human MCF7 cells assessed as degradation of Her-2 after 24 hrs by Western blotting analysis. Format: cell-based. In outline:
as §2

Assay [5] shares this target. As to the kind of experiment: Inhibition of HSP90 in human MCF7 cells assessed as degradation of p-Akt at 1 to 10 uM after 24 hrs by Western blotting analysis. In kind it is cell-based. The essentials:
as §2

Assay [6] has the same target. The assay can be described thus: Inhibition of HSP90 in human MCF7 cells assessed as degradation of Her-2 at 1 to 10 uM after 24 hrs by Western blotting analysis. Format: cell-based. The essentials:
as §2

The target is the same in assay [7]. The assay can be described thus: Inhibition of HSP90 in human MCF7 cells assessed as degradation of Raf-1 at 1 to 10 uM after 24 hrs by Western blotting analysis. In kind it is cell-based. The essentials:
as §2

Activity calls are given as the source filed them. The rule behind the calls is not given here.

Sequence of Heat shock protein HSP 90-beta (Homo sapiens) (P08238 whole entry): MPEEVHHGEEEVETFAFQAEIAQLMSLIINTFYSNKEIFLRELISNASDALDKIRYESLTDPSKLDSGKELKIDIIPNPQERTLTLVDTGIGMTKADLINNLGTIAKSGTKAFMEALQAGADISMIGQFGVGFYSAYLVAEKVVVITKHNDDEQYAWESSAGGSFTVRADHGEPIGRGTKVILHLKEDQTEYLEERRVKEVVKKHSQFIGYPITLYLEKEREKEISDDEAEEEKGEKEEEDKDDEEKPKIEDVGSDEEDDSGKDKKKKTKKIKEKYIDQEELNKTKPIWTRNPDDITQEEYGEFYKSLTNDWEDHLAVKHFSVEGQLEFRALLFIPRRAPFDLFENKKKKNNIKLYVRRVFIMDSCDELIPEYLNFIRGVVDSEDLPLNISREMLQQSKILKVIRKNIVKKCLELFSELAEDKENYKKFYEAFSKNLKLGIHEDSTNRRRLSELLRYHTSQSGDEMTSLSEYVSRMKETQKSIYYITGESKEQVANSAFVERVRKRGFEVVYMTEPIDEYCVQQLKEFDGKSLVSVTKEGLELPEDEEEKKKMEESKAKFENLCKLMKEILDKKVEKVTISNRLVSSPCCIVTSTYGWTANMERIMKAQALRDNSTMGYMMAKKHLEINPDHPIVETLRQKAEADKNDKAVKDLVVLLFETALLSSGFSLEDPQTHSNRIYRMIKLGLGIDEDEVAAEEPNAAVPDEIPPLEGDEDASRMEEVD

The term IC50 denotes the concentration that inhibits the measured activity by half. Low values mean higher potency, high ones lower potency. In the case of `CN1CCC(Oc2ccc(-c3cccc(NC(=O)c4ccc5ccccc5c4)c3)cc2)CC1`, the IC50 in the assay with MCF7 worked out at 1.66 µM; in assay [1], 2.09 µM.

For `CN1CCC(Oc2ccc(-c3cccc(NC(=O)c4cccc(Cl)c4)c3)cc2)CC1`, the IC50 was determined as 2.11 µM in the assay on MCF7 and 4.29 µM in assay [1].

For the compound `CN1CCC(Oc2ccc(-c3cccc(NC(=O)c4ccc(Cl)cc4Cl)c3)cc2)CC1`, the 50% inhibitory concentration (IC50) in the assay with MCF7 is 3.93 µM; in assay [1], 5.91 µM.

With `COc1cccc(C(=O)Nc2cccc(-c3ccc(OC4CCN(C)CC4)cc3)c2)c1`, the IC50 is 4.5 µM in the assay on MCF7 and 8.36 µM in assay [1].

Take `COc1ccc(C(=O)Nc2cccc(-c3ccc(OC4CCN(C)CC4)cc3)c2)cc1`: the IC50 turned out to be 5.52 µM in the assay with MCF7 and 10.1 µM in assay [1].

For the compound `CC(=O)Oc1ccc(C(=O)Nc2cccc(-c3ccc(OC4CCN(C)CC4)cc3)c2)cc1CC=C(C)C`, the 50% inhibitory concentration (IC50) in the assay on MCF7 came to 1.45 µM; in assay [1] it was 3.65 µM.

Regarding `CN1CCC(Oc2ccc(-c3cccc(NC(=O)c4ccc(Br)cc4)c3)cc2)CC1`, the IC50 in the assay with MCF7 came out at 0.88 µM; in assay [1], 1.94 µM. Further, the inhibition result in assay [2], in assay [3] and in assay [4] was “Dose-dependent effect” throughout.

Turning to `CC(C)=CCc1cc(C(=O)Nc2cccc(-c3ccc(OC4CCN(C)CC4)cc3)c2)ccc1O`, the IC50 worked out at 2.21 µM with MCF7 and 2.94 µM in assay [1]. Further, the inhibition entry in assay [5], in assay [6] and in assay [7] was “Active” in each case.

For the compound `CN1CCC(Oc2ccc(-c3cccc(NC(=O)c4cccc5ccccc45)c3)cc2)CC1`, the IC50 in the assay on MCF7 came to 1.1 µM; in assay [1], 1.64 µM.

Consider `CN1CCC(Oc2ccc(-c3cccc(NC(=O)c4ccccc4Cl)c3)cc2)CC1`, for which the 50% inhibitory concentration (IC50) with MCF7 was found to be 5.17 µM; in assay [1] it was 7.87 µM.

Consider `CN1CCC(Oc2ccc(-c3cccc(NC(=O)c4ccc(Cl)cc4)c3)cc2)CC1`, for which the figures for the IC50 (in the assay with MCF7; in assay [1]) were 2.23 µM and 3.63 µM, respectively.

In the case of `CN1CCC(Oc2ccc(-c3cccc(NC(=O)c4ccc(Cl)c(Cl)c4)c3)cc2)CC1`, the figures for the IC50 (with MCF7; in assay [1]) were 2.17 µM and 2.24 µM, respectively.

As for `CO[C@@H]1[C@@H](OC(N)=O)[C@@H](O)[C@H](Oc2ccc3c(O)c(NC(=O)c4ccc(O)c(CC=C(C)C)c4)c(=O)oc3c2C)OC1(C)C` [NOVOBIOCIN], 700 µM corresponded to half-maximal inhibition in assay [1] (IC50).

Take `CN1CCC(Oc2ccc(-c3cccc(NC(=O)c4ccc(C(C)(C)C)cc4)c3)cc2)CC1`: the results for the 50% inhibitory concentration (IC50) (in the assay with MCF7; in assay [1]) were 3.45 µM and 1.51 µM, respectively.

As for `Cc1ccc(C(=O)Nc2cccc(-c3ccc(OC4CCN(C)CC4)cc3)c2)cc1`, the IC50 was determined as 3.92 µM in the assay on MCF7 and 5.27 µM in assay [1].

Turning to `COc1cccc(-c2cc(C(=O)Nc3cccc(-c4ccc(OC5CCN(C)CC5)cc4)c3)ccc2OC)c1`, the IC50 in the assay on MCF7 is 2.71 µM; in assay [1], 3.47 µM.

As to `CN1CCC(Oc2ccc(-c3cccc(NC(=O)c4cc(Cl)cc(Cl)c4)c3)cc2)CC1`, the IC50 in the assay on MCF7 stood at 3.72 µM; in assay [1] it was 4.23 µM.

Turning to `Cc1cccc(C(=O)Nc2cccc(-c3ccc(OC4CCN(C)CC4)cc3)c2)c1`, the IC50 in the assay with MCF7 stood at 7.73 µM; in assay [1], 11.4 µM.

With `CN1CCC(Oc2ccc(-c3cccc(NC(=O)c4ccccc4)c3)cc2)CC1`, the IC50 in the assay on MCF7 was determined as 12 µM; in assay [1], 18.9 µM.
